M5 ag: CHRM5 agonism in calcium assay. P08912. CHO-K1 hM5 cells, Fluo-8 calcium fluorescence; 0% DMSO wells, 100% maximal acetylcholine response. activation, % at 3 µM. 0.19% of 360,000 active. AID 624037;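 active = activation above the run's mean over test compounds plus 3 SD, cut at about 23% in these data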;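 also: signal is peak over basal fluorescence ratio across the kinetic read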
CHRM4 agonist: agonists of human muscarinic M4 receptor (CHRM4); P08173; CHO-K1 hM4/Gqi5, Fluo-8 calcium fluorescence; vehicle 0%, full acetylcholine response 100%; activation, % at 3 µM; 0.14% of 360,000 active; AID 624127;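 active = activation above the run mean over all test wells plus 3 SD, cut at about 32% in these data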;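 also: peak over basal fluorescence ratio per well then scaled between controls; 0% = DMSO wells and 100% = acetylcholine at EC100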
Target sequence (P08173 whole entry, looked up): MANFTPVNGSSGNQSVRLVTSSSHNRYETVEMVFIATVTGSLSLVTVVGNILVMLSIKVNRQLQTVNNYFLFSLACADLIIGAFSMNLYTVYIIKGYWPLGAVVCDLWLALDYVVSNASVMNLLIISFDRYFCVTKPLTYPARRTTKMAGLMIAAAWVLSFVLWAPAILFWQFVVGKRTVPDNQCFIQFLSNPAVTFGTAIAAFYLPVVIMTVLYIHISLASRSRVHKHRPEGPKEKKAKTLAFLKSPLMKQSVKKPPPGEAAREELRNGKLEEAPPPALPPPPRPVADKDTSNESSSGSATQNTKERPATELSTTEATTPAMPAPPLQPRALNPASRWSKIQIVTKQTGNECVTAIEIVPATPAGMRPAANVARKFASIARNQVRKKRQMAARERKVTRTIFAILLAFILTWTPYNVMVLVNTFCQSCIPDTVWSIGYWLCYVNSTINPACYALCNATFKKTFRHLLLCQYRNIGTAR
CHRM5 antagonist: CHRM5 antagonism in calcium assay. CHO-hM5 cells, Fluo-8 calcium fluorescence, ACh EC80. inhibition, % at 3 µM. P08912. 0.59% of 360,000 active;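 active = inhibition above a per-plate cutoff, the mean of that plate's test compounds plus 3 SD, cut at about 27% in these data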;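 also: 0% = acetylcholine EC80 with DMSO and 100% = DMSO without agonist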
CHRM4 PAM: potentiates acetylcholine response at human M4 receptor | CHO-K1 hM4/Gqi5, Fluo-8 calcium fluorescence, ACh EC20; 0% = ACh EC20, 100% = maximal ACh | activation, % at 3 µM | 0.4% of 360,000 active;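 active = activation above its plate's cutoff, the mean activation of sample wells plus 3 SD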
M4 antag: antagonists of human muscarinic M4 receptor (CHRM4). CHO-hM4 cells, ACh EC80, Fluo-8 calcium fluorescence. inhibition, % at 3 µM. 0.73% of 360,000 active. AID 624125;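 active = inhibition above its plate's cutoff, the mean inhibition of sample wells plus 3 SD, cut at about 27% in these data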;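 also: 0% = acetylcholine EC80 with DMSO and 100% = DMSO without agonist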
M5 PAM: positive allosteric modulators of human muscarinic M5 receptor; P08912; CHO-K1 hM5, Fluo-8 calcium, ACh EC20 PAM; 0% = ACh EC20, 100% = ACh EC100; activation, % at 3 µM; 0.3% of 360,000 active; AID 624038;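 active = activation above the run cutoff, the mean activation of all test compounds plus 3 SD, cut at about 18% in these data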
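Assay system – human M5 receptor in CHO-K1 cells · Read-out – % activation, ACh-normalized · Technique – Fluo-8 calcium fluorescence · Dosing – single-point, 3 µM nominal · Incubation – Fluo-8 loading 80 min at 37 °C plus 30 min room temperature · Repeats – singlicate, one well per test compound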
Starred values were filed as active, the others as inactive. Shown are actives, neighbours in structure and some others; about 1.9% of the full set was active somewhere.

SMILES	M5 ag	CHRM4 agonist	CHRM5 antagonist	CHRM4 PAM	M4 antag	M5 PAM
O=C(CN1CCCCCC1)N1c2ccccc2Sc2ccccc21	-13.7	-0.5	93.8*	-22.1	94.0*	-34.2
C/C(=N/NC(=O)c1ccncc1)c1ccc(NC(=O)c2ccc(Cl)cc2Cl)cc1	-2.3	8.1	2.9	0.2	-5.7	-2.9
CCNC(=O)C1(C)CCN(Cc2ccccc2C#N)C1 (stereo not given)	2.0	1.0	3.6	6.8	-6.3	0.1
Cc1ccc(SC(=O)c2c([N+](=O)[O-])c(C)nn2C)cc1	-18.9	-0.6	16.5	-15.1	56.9*	-30.0
COc1ccc(Cn2cc(CN3CC(N4CCN(Cc5ccccc5F)CC4)CS3(=O)=O)nn2)cc1 (stereo not given)	1.8	3.2	-4.2	7.6	-0.6	2.1
COC(=O)c1ccc(COc2cccn3c(N(C)C(=O)CCC4CCCC4)c(C)nc23)cc1	1.3	12.0	11.7	-15.6	10.8	-17.6
O=C(c1ccccc1)N1N=C(c2ccc(F)cc2)CC1(O)C(F)(F)F (stereo not given)	-5.5	-1.3	2.4	-0.5	0.7	-1.1
Cc1cc(/C=N/NC(=O)C(=O)NCc2ccccn2)c(C)n1-c1cccc(Br)c1	-2.3	3.5	-6.0	-7.2	-9.5	3.5
CC1(C)CC(CC(=O)O)(c2ccc(Cl)cc2)CCO1 (stereo not given)	-2.9	1.9	8.5	17.2*	-6.7	-8.4
CCc1nc2c(OCC(=O)C(C)(C)C)cccn2c1N(C)C(=O)C(C)C	-0.1	-0.1	-2.7	7.0	-7.4	0.0
COC(=O)C1CCN(c2cc(Cl)nc(N)n2)CC1	0.9	0.2	5.5	-0.6	-9.8	-3.9
Nc1cc([N+](=O)[O-])ccc1Nc1ccc(O)cc1	-4.3	4.9	32.4*	-11.9	6.2	-12.9
Cc1cc(C)c(C(=O)c2ccccc2C(=O)O)c(C)c1	2.1	1.2	-11.3	15.8	-13.9	10.2
COCCNC(=O)C1CCCN(Cc2ccccc2-c2ccccc2)CC1 (stereo not given)	-2.1	0.4	-5.2	-1.6	0.2	3.1
CCCCNC(=O)CC(C(=O)N1CCc2ccccc21)n1ccnc1 (stereo not given)	6.4	0.4	-10.2	33.8*	28.1*	-1.8
CCOC(=O)C1=NN(c2ccc(OC)cc2)C2C(=O)N(c3ccccc3OC)C(=O)C12 (stereo not given)	5.5	2.0	4.2	-10.8	9.9	1.5
CCC(=O)c1ccc(OCC(O)CN2CCN(C(c3ccccc3)c3ccccc3)CC2)cc1 (stereo not given)	-6.0	1.0	15.6	-13.8	44.3*	-27.7
COc1ccc2[nH]c3c(NCCC4=CCCCC4)ncnc3c2c1	10.9	20.1	31.7*	-12.4	6.0	-31.0
CCCCN1C(=N)N([C@@H](C)CN2CCC[C@H]2CN2C(N)=NC[C@H]2CC(C)C)C[C@H]1Cc1ccccc1	-12.2	-0.7	33.1*	-6.8	2.3	-15.7
CC(=NNC(=O)c1ccncc1)c1ccc(O)cc1O	-0.1	1.4	0.9	9.6	-16.9	22.3*
Cc1cc(=O)n2nc(N3CCCC(C(=O)NCCCN4CCc5ccccc5C4)C3)sc2n1 (stereo not given)	-7.5	-2.2	12.5	-10.9	28.1*	-8.4
Cc1ccc(C2/C(=C(\O)c3c(C)nc4c(C)cccn34)C(=O)C(=O)N2CCN(C)C)o1 (stereo not given)	7.1	16.2	4.0	-8.1	-7.6	-8.5
O=C(Nc1ccc(Cl)cc1)Nc1ccccc1CC[N+](=O)[O-]	7.7	16.6	28.8*	-8.4	-7.3	-16.8
CNc1nc(NCc2ccccc2)c2ccccc2n1	0.9	6.3	-5.8	-5.3	1.9	1.4
CCC1CCCCN1CCCNC(=O)C1CCCN(c2nn3c(=O)cc(C)nc3s2)C1 (stereo not given)	-8.7	1.0	-10.7	-5.0	1.4	-2.1
SMILES	M5 ag	CHRM4 agonist	CHRM5 antagonist	CHRM4 PAM	M4 antag	M5 PAM
O=C(Nc1ccc(F)c(Cl)c1)c1csc(COCCO)n1	1.3	2.2	0.2	0.9	-5.4	-3.7
O=C(N/N=C/c1cccc2ccccc12)C(=O)N1CCCC1	0.9	-1.8	-0.3	-7.5	-12.5	18.2*
NC(=O)c1ccc(NC(=O)C2CC2)cc1	0.8	2.8	-8.6	22.5*	-6.7	6.1
O=C(O)CC1(CC(=O)Nc2ccc(F)cc2F)CCCCC1	2.8	0.1	-1.5	-3.8	2.4	19.3*
CCCNC(=O)c1cc2c(c(-c3cccc(-c4ccccc4F)c3)n1)[C@H](CCO)N(C(=O)CC1CC1)C2	4.4	3.0	-3.8	5.6	-15.0	-5.3
CCOC(=O)Cn1c(=O)oc2cc(S(=O)(=O)Nc3ccc(F)cc3)ccc21	28.1*	23.6	13.8	0.1	-14.2	-15.9
CCOc1cc(/C=N\NC(=O)CC(=O)NCCc2ccccc2)ccc1O	-1.4	16.6	29.2*	-7.2	6.8	-19.3
Cc1c2cnn(CC(=O)NCCCN3CCCCC3)c(=O)c2c(C)n1Cc1ccccc1	-3.3	0.2	3.5	-6.5	8.6	-1.4
COC(=O)[C@H](C)NC(=O)NC(C)CCc1ccccc1 (stereo not given in full)	-1.7	1.9	3.1	19.8*	-1.1	1.8
O=C1c2ccccc2C(=O)N1CC#CCN1CCN(C(c2ccccc2)c2ccccc2)CC1	-7.5	0.0	5.6	-6.8	-23.2	-13.8
O=C(OCc1ccccc1)N(CCCCN(CCCNCc1ccccc1)C(=O)OCc1ccccc1)CCCNCc1ccccc1	-9.8	26.4	20.9	-10.9	65.4*	-14.3
COc1ccc(S(=O)(=O)N2CCOC23CCN(S(=O)(=O)c2ccc(F)cc2)CC3)cc1	1.9	0.0	1.8	-5.6	29.1*	-1.5
N#Cc1ccc(OCC(O)CN2CCN(C(c3ccccc3)c3ccccc3)CC2)cc1 (stereo not given)	-6.1	0.4	37.2*	-19.4	32.4*	-17.6
COc1cccc(/C=N/Nc2nc(Nc3ccccc3)nc(-n3nc(C)cc3C)n2)c1O	1.2	42.5*	15.6	-18.9	17.9	-15.2
CN(C)/C=C(\C#N)C(=O)N/N=C/c1ccccc1	-0.6	1.5	-9.0	15.1	-2.5	18.3*
CCCCNS(=O)(=O)c1cccc(NC(=O)[C@@H]2O[C@H](CO)[C@H](O)[C@H](O)[C@H]2O)c1	0.1	-0.4	3.8	5.9	0.5	0.0
COc1ccc(NC(=O)CSC2=C(C#N)C(c3ccco3)C3=C(CCCC3=O)N2)c(OC)c1 (stereo not given)	-4.7	4.1	42.1*	1.1	2.1	-13.2
O=C(c1c(F)cccc1F)N(Cc1ccccn1)C1CC1	-3.5	1.3	1.7	18.1*	-2.5	2.3
CCn1c(NC(=O)C(C)C)c(-c2cccs2)c(=O)c2ccccc21	5.9	0.5	-2.6	-2.3	-6.4	5.4

High-throughput results (PubChem)
